ChEMBL document CHEMBL4732101, “Novel quinolone-based potent and selective HDAC6 inhibitors: Synthesis, molecular modeling studies and biological investigation” (Eur J Med Chem, 2021)

Experiments:
[1] = biological target: T1, HDAC1 (histone deacetylase 1) (Homo sapiens, UniProt Q13547); assay: Inhibition of recombinant human C-terminal FLAG/His-tagged HDAC1 (1 to 482 residues) expressed in Sf9 insect cells at 50 uM using Z-(Ac)Lys-AMC as substrate measured after 90 mins by fluorescence assay relative to control; conditions: probe Z-(Ac)Lys-AMC
Procedure, shortened: (§1)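 Incubated with inhibitor in DMSO and fluorogenic substrate Z-(Ac)Lys-AMC (126 µM, as added) for 90 min at 37 °C. Stopped with trichostatin A plus trypsin for 30 min at 37 °C; fluorescence read at ex 390/em 460 nm.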

[2] = biological target: T1, HDAC1 (histone deacetylase 1); assay: Inhibition of recombinant human C-terminal FLAG/His-tagged HDAC1 (1 to 482 residues) expressed in Sf9 insect cells at 10 uM using Z-(Ac)Lys-AMC as substrate measured after 90 mins by fluorescence assay relative to control; conditions: probe Z-(Ac)Lys-AMC; procedure, shortened: as §1
[3] = biological target: T1, HDAC1 (histone deacetylase 1); assay: Inhibition of recombinant human C-terminal FLAG/His-tagged HDAC1 (1 to 482 residues) expressed in Sf9 insect cells at 25 uM using Z-(Ac)Lys-AMC as substrate measured after 90 mins by fluorescence assay relative to control; conditions: probe Z-(Ac)Lys-AMC; procedure, shortened: as §1
[4] = biological target: T2, Protein deacetylase HDAC6 (Homo sapiens, UniProt Q9UBN7); assay: Inhibition of recombinant human full length N-terminal GST-tagged HDAC6 expressed in baculovirus infected Sf9 cells using Z-(Ac)Lys-AMC as substrate measured after 90 mins by fluorescence assay
T2 sequence (Q9UBN7 whole entry): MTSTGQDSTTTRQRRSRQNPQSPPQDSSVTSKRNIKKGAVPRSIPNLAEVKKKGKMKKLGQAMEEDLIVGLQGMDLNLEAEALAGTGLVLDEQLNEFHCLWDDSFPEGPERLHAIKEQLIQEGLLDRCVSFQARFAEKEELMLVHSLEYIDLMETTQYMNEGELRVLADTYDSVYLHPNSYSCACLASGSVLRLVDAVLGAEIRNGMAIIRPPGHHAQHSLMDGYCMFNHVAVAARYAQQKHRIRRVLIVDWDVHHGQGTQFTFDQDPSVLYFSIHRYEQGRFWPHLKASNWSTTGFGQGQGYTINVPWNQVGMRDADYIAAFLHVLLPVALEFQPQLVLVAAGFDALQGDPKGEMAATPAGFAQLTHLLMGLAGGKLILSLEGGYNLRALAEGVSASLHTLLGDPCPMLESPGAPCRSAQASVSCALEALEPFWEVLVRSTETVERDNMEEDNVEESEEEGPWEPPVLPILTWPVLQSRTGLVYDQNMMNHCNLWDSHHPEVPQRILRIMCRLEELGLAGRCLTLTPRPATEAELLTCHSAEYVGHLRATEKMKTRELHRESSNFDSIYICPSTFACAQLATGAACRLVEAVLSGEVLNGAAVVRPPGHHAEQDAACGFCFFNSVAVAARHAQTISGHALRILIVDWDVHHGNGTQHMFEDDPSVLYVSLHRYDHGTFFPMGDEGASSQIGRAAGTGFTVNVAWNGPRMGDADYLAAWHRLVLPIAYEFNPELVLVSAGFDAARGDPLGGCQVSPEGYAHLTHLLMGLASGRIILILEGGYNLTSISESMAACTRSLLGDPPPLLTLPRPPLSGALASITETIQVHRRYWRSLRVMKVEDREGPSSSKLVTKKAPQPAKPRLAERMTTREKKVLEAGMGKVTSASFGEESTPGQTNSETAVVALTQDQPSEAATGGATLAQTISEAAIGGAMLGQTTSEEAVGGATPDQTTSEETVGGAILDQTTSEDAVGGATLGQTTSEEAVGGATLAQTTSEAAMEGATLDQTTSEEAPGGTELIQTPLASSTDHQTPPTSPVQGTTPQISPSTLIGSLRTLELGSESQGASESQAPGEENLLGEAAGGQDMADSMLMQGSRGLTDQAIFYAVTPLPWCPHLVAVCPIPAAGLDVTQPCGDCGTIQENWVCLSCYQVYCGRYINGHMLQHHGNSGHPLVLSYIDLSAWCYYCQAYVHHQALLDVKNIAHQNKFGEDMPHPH

[5] = biological target: T1, HDAC1 (histone deacetylase 1); assay: Inhibition of recombinant human C-terminal FLAG/His-tagged HDAC1 (1 to 482 residues) expressed in Sf9 insect cells at 1 uM using Z-(Ac)Lys-AMC as substrate measured after 90 mins by fluorescence assay relative to control; conditions: probe Z-(Ac)Lys-AMC; procedure, shortened: as §1
Histone deacetylase 1 = Histone deacetylase 1 (Homo sapiens, UniProt Q13547); assay: Inhibition of recombinant human C-terminal FLAG/His-tagged HDAC1 (1 to 482 residues) expressed in Sf9 insect cells using Z-(Ac)Lys-AMC as substrate measured after 90 mins by fluorescence assay; procedure, shortened: as §1
[6] = Mutagenicity in Salmonella typhimurium TA100 at 5 to 230 uM measured after 90 mins in presence of rat liver S9 fraction by Ames test; format: toxicity, subcellular; conditions: salmonella enterica subsp. enterica serovar typhimurium, s9, 1.5 h, dose 5-230 µM
NIH3T3 = assay: Cytotoxicity against mouse NIH/3T3 cells assessed as reduction in cell viability after 24 hrs by neutral red uptake assay; format: cell-based; conditions: NIH3T3, 24 h
Procedure, shortened: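 NIH3T3 fibroblasts seeded at 5 x 10^4 per well and cultured 24 h at 37 °C, 5% CO2. DMSO-solubilized samples added at 8 to 160 µM for 24 h; medium as negative control. Neutral Red medium applied 3 h, dye desorbed in acetic acid/ethanol, absorbance read at 540 nm. Three experiments, six replicates per concentration; viability normalized to % control.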

[7] = Stability of compound in pH 3 buffer assessed as parent compound remaining at 250 uM measured after 24 hrs by HPLC/UV/DAD method; format: physicochemical; conditions: read-out: Stabilty
Procedure, shortened: (§2)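 10 mM DMSO stock diluted to 250 µM (2.5% DMSO) in 50 mM acetic acid, pH 3.0, and shaken 24 h at 25 °C. For solubility, samples filtered, diluted 1:2, quantified by HPLC-UV at 254 nm against a standard. For stability, percent remaining taken as the 24 h peak area over the T0 peak area. Triplicate analyses averaged.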

[8] = Solubility of compound in pH 3 buffer at 250 uM measured after 24 hrs by HPLC/UV/DAD method; format: physicochemical; conditions: pH 3, 24 h; procedure, shortened: as §2
[9] = Mutagenicity in Salmonella typhimurium TA98 at 5 to 230 uM measured after 90 mins in absence of rat liver S9 fraction by Ames test; format: toxicity; conditions: salmonella enterica subsp. enterica serovar typhimurium, 1.5 h, dose 5-230 µM
[10] = Mutagenicity in Salmonella typhimurium TA100 at 5 to 230 uM measured after 90 mins in absence of rat liver S9 fraction by Ames test; format: toxicity; conditions: salmonella enterica subsp. enterica serovar typhimurium, s9, 1.5 h, dose 5-230 µM
[11] = Mutagenicity in Salmonella typhimurium TA98 at 5 to 230 uM measured after 90 mins in presence of rat liver S9 fraction by Ames test; format: toxicity, subcellular; conditions: salmonella enterica subsp. enterica serovar typhimurium, s9, 1.5 h, dose 5-230 µM

Chain of Histone deacetylase 1 (Q13547 whole entry, the tested form may be a part): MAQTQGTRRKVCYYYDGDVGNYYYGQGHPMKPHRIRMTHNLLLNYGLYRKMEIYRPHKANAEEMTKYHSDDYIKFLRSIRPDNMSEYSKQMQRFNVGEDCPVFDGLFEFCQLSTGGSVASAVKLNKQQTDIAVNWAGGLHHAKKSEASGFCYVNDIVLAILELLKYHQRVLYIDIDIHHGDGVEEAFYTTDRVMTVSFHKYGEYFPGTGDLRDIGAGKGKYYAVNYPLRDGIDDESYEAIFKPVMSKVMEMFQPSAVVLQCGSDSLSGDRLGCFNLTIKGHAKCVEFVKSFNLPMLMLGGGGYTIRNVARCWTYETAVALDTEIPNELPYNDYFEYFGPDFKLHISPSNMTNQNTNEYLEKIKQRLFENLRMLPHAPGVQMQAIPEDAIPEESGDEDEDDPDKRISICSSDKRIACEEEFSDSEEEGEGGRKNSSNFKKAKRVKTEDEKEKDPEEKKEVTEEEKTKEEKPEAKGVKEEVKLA
T1 sequence (Q13547 whole entry, the tested form may be a part): as above

SMILES	inhibition at 1.5 h, 50 µM [1] [%]	inhibition at 1.5 h, 10 µM [2] [%]	inhibition at 1.5 h, 25 µM [3] [%]	IC50 [4] [nM]	inhibition at 1.5 h, 1 µM [5] [%]	IC50 (Histone deacetylase 1) [nM]	further results
O=C(NO)c1ccc(Cn2c(=O)c(O)c(-c3cccnc3)c3ccccc32)cc1	96	36	82	296	< 10	–	–
O=C(NO)c1ccc(Cn2c(=O)c(O)c(-c3ccccc3)c3ccccc32)cc1	–	–	–	308	–	11000	–
Cn1c(=O)c(OCc2ccc(C(=O)NO)cc2)c(-c2ccccc2)c2ccccc21	80	26	46	519	< 10	–	–

These reach a lower IC50 [4]. Values come first.

inhibition at 1.5 h, 50 µM [1] [%]	inhibition at 1.5 h, 10 µM [2] [%]	inhibition at 1.5 h, 25 µM [3] [%]	IC50 [4] [nM]	inhibition at 1.5 h, 1 µM [5] [%]	IC50 (Histone deacetylase 1) [nM]	SMILES	further results
97	76	93	176	17	–	O=C(NO)c1ccc(COc2c(-c3ccccc3)c3ccccc3n(Cc3ccccc3)c2=O)cc1	–
–	–	–	82.3	–	6100	C#CCn1c(=O)c(OCc2ccc(C(=O)NO)cc2)c(-c2ccccc2)c2ccccc21	–
–	–	–	25.6	–	2500	O=C(NO)c1ccc(COc2c(-c3cccnc3)c3ccccc3n(Cc3ccccc3)c2=O)cc1	–
–	–	–	61.6	–	4500	COc1c(-c2ccccc2)c2ccccc2n(Cc2ccc(C(=O)NO)cc2)c1=O	Activity [6]: Non-Toxic; IC50 (NIH3T3): 90000 nM; remaining at 24 h, 250 µM [7]: > 95%; solubility [8]: Soluble; Activity [9]: Non-Toxic; Activity [10]: Non-Toxic; Activity [11]: Non-Toxic
